Measurements taken from ChEMBL document CHEMBL4823260, “From High-Throughput Screening to Target Validation: Benzo[d]isothiazoles as Potent and Selective Agonists of Human Transient Receptor Potential Cation Channel Subfamily M Member 5 Possessing In Vivo Gastrointestinal Prokinetic Activity in Rodents” (J Med Chem, 2021).

Key:
[1] = target: T1, Transient receptor potential cation channel subfamily M member 5 (Mus musculus, UniProt Q9JJH7); assay: Agonist activity at mouse TRPM5 expressed in CHO-K1 cells maintained at 80 mV final holding potential by syncroPatch assay; format: cell-based
T1 sequence (Q9JJH7 whole entry): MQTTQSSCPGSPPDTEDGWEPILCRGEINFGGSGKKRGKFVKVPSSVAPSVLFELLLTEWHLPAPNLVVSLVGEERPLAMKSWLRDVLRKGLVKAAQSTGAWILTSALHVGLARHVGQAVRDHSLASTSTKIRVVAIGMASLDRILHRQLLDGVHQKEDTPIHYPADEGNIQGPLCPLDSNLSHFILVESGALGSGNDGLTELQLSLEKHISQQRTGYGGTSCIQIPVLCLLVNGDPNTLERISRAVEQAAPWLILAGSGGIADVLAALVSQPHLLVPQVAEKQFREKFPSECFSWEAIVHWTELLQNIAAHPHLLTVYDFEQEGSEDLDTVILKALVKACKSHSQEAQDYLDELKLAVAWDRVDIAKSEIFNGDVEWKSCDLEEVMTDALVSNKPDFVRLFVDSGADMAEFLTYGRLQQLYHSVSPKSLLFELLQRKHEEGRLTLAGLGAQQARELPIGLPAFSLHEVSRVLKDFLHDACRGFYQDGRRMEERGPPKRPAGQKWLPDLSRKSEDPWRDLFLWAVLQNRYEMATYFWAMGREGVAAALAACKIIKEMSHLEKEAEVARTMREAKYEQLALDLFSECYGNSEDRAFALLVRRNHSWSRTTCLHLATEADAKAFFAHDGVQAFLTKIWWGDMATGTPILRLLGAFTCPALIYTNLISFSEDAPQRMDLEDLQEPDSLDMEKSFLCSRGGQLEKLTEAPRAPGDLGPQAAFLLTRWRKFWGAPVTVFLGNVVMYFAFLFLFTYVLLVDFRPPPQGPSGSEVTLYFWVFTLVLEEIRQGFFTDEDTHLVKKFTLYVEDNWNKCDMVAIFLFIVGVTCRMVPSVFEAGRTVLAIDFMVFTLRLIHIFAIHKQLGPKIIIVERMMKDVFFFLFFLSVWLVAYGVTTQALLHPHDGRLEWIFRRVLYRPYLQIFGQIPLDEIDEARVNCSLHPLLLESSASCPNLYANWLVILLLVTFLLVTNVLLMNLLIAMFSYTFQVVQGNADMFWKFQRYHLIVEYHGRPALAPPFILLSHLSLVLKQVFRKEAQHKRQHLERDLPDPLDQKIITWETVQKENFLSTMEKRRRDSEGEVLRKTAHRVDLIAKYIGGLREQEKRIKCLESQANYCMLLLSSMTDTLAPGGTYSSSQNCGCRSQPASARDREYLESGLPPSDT
Outline: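 SyncroPatch 384 whole-cell recording at rt on CHO-K1 cells stably expressing human or mouse TRPM5. Intracellular solution had 2 mM Na-ATP and 5 μM free Ca2+. Cumulative doses 0.03–31.6 μM in 0.5% DMSO, 150 s each after 180 s vehicle. Current measured at the end of the +80 mV step, normalized to vehicle; pEC50 is the mean of ≥2 independent experiments.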

[2] = Clast in CD-1 mouse at 1 mg/kg, iv measured up to 24 hrs; format: ADME, organism-based; conditions: in vivo, read-out: Clast
[3] = Protein binding in mouse plasma assessed as unbound fraction measured after 5 hrs by equilibrium dialysis based HPLC/UPLC-MS/MS analysis; format: ADME, cell-free
[4] = Half life in CD-1 mouse at 1 mg/kg, iv measured up to 24 hrs; format: ADME, organism-based; conditions: in vivo
[5] = Clast in CD-1 mouse at 10 mg/kg, po measured up to 24 hrs; format: ADME, organism-based; conditions: in vivo, read-out: Clast
[6] = Drug concentration in C57BL6 mouse colon at 1 mg/kg, po administered as single dose measured after 6 hrs by LC-MS/MS analysis; format: ADME, organism-based; conditions: read-out: Ct
Outline: (§1)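 Single oral dose of 1, 3 or 100 mg/kg in mouse. Plasma (ng/mL) and colon and ileum (ng/g) exposure sampled at 6, 24 and 48 h, and at 72 h for the top dose; mean values reported.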

Mus musculus [7] = assay: Gastroprokinetic activity in CD-1 mouse assessed as stimulation of gastrointestinal motility by measuring fecal number at 1 mg/kg, po measured after 3 hrs (reference value: 9.1 +/-1.1); format: functional
Mus musculus [8] = assay: Gastroprokinetic activity in CD-1 mouse assessed as stimulation of gastrointestinal motility by measuring fecal number at 100 mg/kg, po measured after 3 hrs (reference value: 9.1 +/-1.1); format: functional
Mus musculus [9] = assay: Gastroprokinetic activity in CD-1 mouse assessed as stimulation of gastrointestinal motility by measuring total fecal weight at 1 mg/kg, po measured after 3 hrs (reference value: 0.21 +/-0.03 g); format: functional
Mus musculus [10] = assay: Gastroprokinetic activity in CD-1 mouse assessed as stimulation of gastrointestinal motility by measuring total fecal weight at 100 mg/kg, po measured after 6 hrs (reference value: 0.43 +/-0.05 g)
Mus musculus [11] = assay: Gastroprokinetic activity in CD-1 mouse assessed as stimulation of gastrointestinal motility by measuring fecal number at 10 mg/kg, po measured after 3 hrs (reference value: 9.1 +/-1.1); format: functional
Mus musculus [12] = assay: Gastroprokinetic activity in CD-1 mouse assessed as stimulation of gastrointestinal motility by measuring fecal number at 10 mg/kg, po measured after 2 hrs (reference value: 5.3 +/-0.7); format: functional
[13] = Toxicity in CD-1 mouse assessed as effect on behavioral change at 1 to 100 mg/kg, po measured up to 6 hrs; format: organism-based; conditions: in vivo, dose 1-100 mg/kg
Outline: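 CD-1 mice dosed orally at 1, 10 or 100 mg/kg or with formulation vehicle (N = 12/group). General health status, locomotion and general behaviour observed at 1, 2, 3 and 6 h after treatment, alongside fecal collection in single grid-floored cages.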

[14] = Drug concentration in C57BL6 mouse plasma at 100 mg/kg, po administered as single dose measured after 24 to 72 hrs by LC-MS/MS analysis; format: ADME, organism-based; conditions: in vivo, time 24-72 hrs; outline: as §1
Mus musculus [15] = assay: Gastroprokinetic activity in CD-1 mouse assessed as stimulation of gastrointestinal motility by measuring total fecal weight at 1 mg/kg, po measured after 1 hrs (reference value: 0.08 +/-0.02 g); format: functional
Mus musculus [16] = assay: Gastroprokinetic activity in CD-1 mouse assessed as stimulation of gastrointestinal motility by measuring total fecal weight at 1 mg/kg, po measured after 2 hrs (reference value: 0.13 +/-0.02 g); format: functional
Mus musculus [17] = assay: Gastroprokinetic activity in CD-1 mouse assessed as stimulation of gastrointestinal motility by measuring fecal number at 1 mg/kg, po measured after 1 hrs (reference value: 3 +/-0.8); format: functional
[18] = Drug concentration in C57BL6 mouse colon at 100 mg/kg, po administered as single dose measured after 24 hrs by LC-MS/MS analysis; format: ADME, organism-based; conditions: read-out: Ct; outline: as §1
[19] = Drug concentration in C57BL6 mouse plasma at 3 mg/kg, po administered as single dose measured after 6 to 48 hrs by LC-MS/MS analysis; format: ADME, organism-based; conditions: in vivo, time 6-48 hrs; outline: as §1

SMILES | EC50 [1] [nM] | concentration at 24 h [2] [ng/mL] | fraction unbound at 5 h [3] | half-life [4] [min] | concentration at 24 h [5] [ng/mL] | concentration at 6 h [6] [ng/g] | Activity (Mus musculus [7]) | Activity (Mus musculus [8]) | Activity (Mus musculus [9]) [g] | Activity (Mus musculus [10]) [g] | Activity (Mus musculus [11]) | Activity (Mus musculus [12]) | Activity [13] | Cp [14] [ng/mL] | Activity (Mus musculus [15]) [g] | Activity (Mus musculus [16]) [g] | Activity (Mus musculus [17]) | concentration at 24 h [18] [ng/g] | Cp [19] [ng/mL]
Clc1cnc(CNc2ccc3sncc3c2)s1 | 85.1 |  |  |  |  |  |  |  |  |  |  |  |  |  |  |  |  |  | 
Clc1cnc(CNc2ccc3cnsc3c2)s1 | 43.7 | 2.99 | < 0.01 | 48.6 | 2.76 |  |  |  |  |  |  |  |  |  |  |  |  |  | 
Clc1cnc(CNc2cc3sncc3cc2Cl)s1 | 15.8 |  | < 0.01 |  |  | 63.8 | 11.8 | 13 | 0.23 | 0.49 | 10.3 | 7.3 | Non-Toxic | < 20 | 0.09 | 0.15 | 4.3 | 164 | < 20
